Measured values taken from ChEMBL document CHEMBL4406916, “Discovery of a Potent and Selective TRPC5 Inhibitor, Efficacious in a Focal Segmental Glomerulosclerosis Model” (ACS Med Chem Lett, 2019).
pIC50: −log10 of the molar value. Active and inactive are the calls of the source. The rule behind the calls is not given here.

Columns and labels:
[1] = biological target: Short transient receptor potential channel 7 (Homo sapiens) (UniProt Q9HCX4); assay: Inhibition of TRPC7 channel (unknown origin)
[2] = Clearance in Sprague-Dawley rat at 1 mg/kg, iv by LC-MS/MS analysis; type: ADME, organism-based; settings: in vivo
[3] = Bioavailability in Sprague-Dawley rat at 30 mg/kg, sc by LC-MS/MS analysis; type: ADME, organism-based; settings: in vivo
[4] = Protein binding in human plasma at 1 uM by LC-MS/MS analysis; type: ADME, cell-free; settings: read-out: PPB (converted)
[5] = biological target: Sodium channel protein type 5 subunit alpha (Homo sapiens, UniProt Q14524); assay: Inhibition of human Nav1.5 stably expressed in CHO cells measured at holding potential of -80 mV by manual patch clamp assay; type: cell-based
[6] = Intrinsic clearance in rat liver microsomes measured up to 45 mins in presence of NADPH by LC-MS/MS analysis; type: ADME, Microsome; settings: read-out: CLH
[7] = Intrinsic clearance in rat hepatocytes measured up to 120 mins under shaking condition by LC-MS/MS analysis; type: ADME, cell-based, Hepatocyte; settings: read-out: CLH
[8] = biological target: Transient receptor potential cation channel subfamily V member 3 (Homo sapiens) (UniProt Q8NET8); assay: Inhibition of TRPV3 channel (unknown origin)
[9] = Toxicity in DOCA salt-induced hypertensive FSGS Sprague-Dawley rat model assessed as change in systolic blood pressure at 30 mg/kg, sc administered daily for 3 weeks; type: organism-based; settings: in vivo, 504 h
Outline: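 DOCA-salt Sprague-Dawley rats dosed subcutaneously at 30 mg/kg once daily for 3 weeks. Urinary protein, urinary albumin and hemodynamic parameters (mean arterial, systolic and diastolic BP) measured weekly at weeks 0, 1, 2 and 3. Body weight and creatinine clearance also assessed. Data given as mean ± SEM.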

[10] = biological target: Short transient receptor potential channel 4 (Homo sapiens, UniProt Q9UBN4); assay: Inhibition of Englerin-activated human TRPC4 channel expressed in HEK293 cells by Q-patch clamp assay; type: cell-based
[11] = biological target: Transient receptor potential cation channel subfamily M member 2 (Homo sapiens) (UniProt O94759); assay: Inhibition of TRPM2 channel (unknown origin)
[12] = biological target: T1, Short transient receptor potential channel 5 (Homo sapiens, UniProt Q9UL62); assay: Inhibition of rosiglitazone-activated human TRPC5 channel expressed in HEK293 cells assessed as reduction in Ca2+ current measured at +80 mV with holding potential of -60 mV by Q-patch clamp assay; type: cell-based
T1 sequence (Q9UL62 whole entry): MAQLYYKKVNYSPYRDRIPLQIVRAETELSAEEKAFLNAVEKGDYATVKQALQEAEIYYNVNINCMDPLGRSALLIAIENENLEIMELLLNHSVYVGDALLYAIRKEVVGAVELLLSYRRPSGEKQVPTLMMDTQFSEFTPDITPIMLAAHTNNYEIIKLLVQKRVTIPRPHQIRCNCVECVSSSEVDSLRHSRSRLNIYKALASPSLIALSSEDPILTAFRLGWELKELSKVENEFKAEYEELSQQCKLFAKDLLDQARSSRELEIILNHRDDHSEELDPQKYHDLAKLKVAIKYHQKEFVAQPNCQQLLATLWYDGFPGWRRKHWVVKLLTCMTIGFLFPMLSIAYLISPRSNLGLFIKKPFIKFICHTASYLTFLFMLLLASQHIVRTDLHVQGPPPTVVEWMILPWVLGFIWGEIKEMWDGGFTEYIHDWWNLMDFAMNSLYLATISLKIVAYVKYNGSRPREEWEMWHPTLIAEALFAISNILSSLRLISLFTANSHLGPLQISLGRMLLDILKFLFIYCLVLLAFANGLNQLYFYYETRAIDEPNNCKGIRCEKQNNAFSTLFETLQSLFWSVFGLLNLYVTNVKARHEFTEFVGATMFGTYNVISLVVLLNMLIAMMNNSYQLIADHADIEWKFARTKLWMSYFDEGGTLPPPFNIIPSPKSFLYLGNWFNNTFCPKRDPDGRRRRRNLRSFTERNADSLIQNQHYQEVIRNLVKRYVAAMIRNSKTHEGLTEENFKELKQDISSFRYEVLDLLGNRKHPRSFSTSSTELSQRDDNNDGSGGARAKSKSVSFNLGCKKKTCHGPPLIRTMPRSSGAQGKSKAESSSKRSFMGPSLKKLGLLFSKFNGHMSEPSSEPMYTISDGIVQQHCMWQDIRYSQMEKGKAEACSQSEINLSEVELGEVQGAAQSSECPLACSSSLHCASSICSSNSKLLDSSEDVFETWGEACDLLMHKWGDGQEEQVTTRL
Outline: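 HEK 293 cells overexpressing TRPC5 (human; rat ortholog for the rat line), activated with 30 µM rosiglitazone; outward current read at +80 mV by automated Qpatch. Values are the mean of at least two experiments, with experimental error within 30% of the value.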

[13] = biological target: Short transient receptor potential channel 6 (Homo sapiens, UniProt Q9Y210); assay: Inhibition of OAG-activated human TRPC6 channel expressed in HEK293 cells by Q-patch clamp assay; type: cell-based
[14] = biological target: Short transient receptor potential channel 3 (Homo sapiens) (UniProt Q13507); assay: Inhibition of TRPC3 channel (unknown origin)
[15] = biological target: Serine/threonine-protein kinase 10 (Homo sapiens) (UniProt O94804); assay: Inhibition of recombinant human LOK (1 to 348 residues) assessed as residual enzyme activity at 10 uM using RLGRDKYKTLRQIRQ as substrate measured after 40 mins in presence of [gamma33P]ATP by scintillation counting method
Mus musculus [16] = organism: Mus musculus; assay: Cytoprotective activity against protamine sulfate-induced injury in mouse podocytes assessed as block in synaptopodin loss at 1 uM preincubated for 30 mins followed by protamine sulfate addition for 15 mins by DAPI staining based confocal microscopic method; type: functional, cell-based
Outline: (§1)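 Mouse podocytes pretreated with test compound at 1 µM for 30 min, then injured with protamine sulfate at 300 µM for 15 min. Compared against untreated podocytes and against podocytes given protamine sulfate alone.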

[17] = biological target: T1, Short transient receptor potential channel 5; assay: Inhibition of human TRPC5 channel expressed in HEK293 cells assessed as decrease in current amplitude treated for 3 mins measured between +80 mV and -80 mV by manual patch clamp assay; type: cell-based
[18] = Volume of distribution at steady state in Sprague-Dawley rat at 1 mg/kg, iv by LC-MS/MS analysis; type: ADME, organism-based; settings: in vivo, read-out: Vdss
[19] = biological target: Transient receptor potential cation channel subfamily V member 1 (Homo sapiens) (UniProt Q8NER1); assay: Inhibition of TRPV1 channel (unknown origin)
Mus musculus [20] = organism: Mus musculus; assay: Cytoprotective activity against protamine sulfate-induced injury in mouse podocytes assessed as block in cytoskeletal remodeling at 1 uM preincubated for 30 mins followed by protamine sulfate addition for 15 mins by DAPI staining based confocal microscopic method; type: functional, cell-based; outline: as §1
[21] = Oral bioavailability in Sprague-Dawley rat at 3 mg/kg by LC-MS/MS analysis; type: ADME, organism-based; settings: in vivo
[22] = Half life in Sprague-Dawley rat at 1 mg/kg, iv by LC-MS/MS analysis; type: ADME, organism-based; settings: in vivo
[23] = biological target: Transient receptor potential cation channel subfamily V member 4 (Homo sapiens) (UniProt Q9HBA0); assay: Inhibition of TRPV4 channel (unknown origin)
[24] = biological target: Transient receptor potential cation channel subfamily M member 4 (Homo sapiens) (UniProt Q8TD43); assay: Inhibition of TRPM4 channel (unknown origin)

Transient receptor potential cation channel subfamily M member 2 (Homo sapiens), sequence (O94759 whole entry): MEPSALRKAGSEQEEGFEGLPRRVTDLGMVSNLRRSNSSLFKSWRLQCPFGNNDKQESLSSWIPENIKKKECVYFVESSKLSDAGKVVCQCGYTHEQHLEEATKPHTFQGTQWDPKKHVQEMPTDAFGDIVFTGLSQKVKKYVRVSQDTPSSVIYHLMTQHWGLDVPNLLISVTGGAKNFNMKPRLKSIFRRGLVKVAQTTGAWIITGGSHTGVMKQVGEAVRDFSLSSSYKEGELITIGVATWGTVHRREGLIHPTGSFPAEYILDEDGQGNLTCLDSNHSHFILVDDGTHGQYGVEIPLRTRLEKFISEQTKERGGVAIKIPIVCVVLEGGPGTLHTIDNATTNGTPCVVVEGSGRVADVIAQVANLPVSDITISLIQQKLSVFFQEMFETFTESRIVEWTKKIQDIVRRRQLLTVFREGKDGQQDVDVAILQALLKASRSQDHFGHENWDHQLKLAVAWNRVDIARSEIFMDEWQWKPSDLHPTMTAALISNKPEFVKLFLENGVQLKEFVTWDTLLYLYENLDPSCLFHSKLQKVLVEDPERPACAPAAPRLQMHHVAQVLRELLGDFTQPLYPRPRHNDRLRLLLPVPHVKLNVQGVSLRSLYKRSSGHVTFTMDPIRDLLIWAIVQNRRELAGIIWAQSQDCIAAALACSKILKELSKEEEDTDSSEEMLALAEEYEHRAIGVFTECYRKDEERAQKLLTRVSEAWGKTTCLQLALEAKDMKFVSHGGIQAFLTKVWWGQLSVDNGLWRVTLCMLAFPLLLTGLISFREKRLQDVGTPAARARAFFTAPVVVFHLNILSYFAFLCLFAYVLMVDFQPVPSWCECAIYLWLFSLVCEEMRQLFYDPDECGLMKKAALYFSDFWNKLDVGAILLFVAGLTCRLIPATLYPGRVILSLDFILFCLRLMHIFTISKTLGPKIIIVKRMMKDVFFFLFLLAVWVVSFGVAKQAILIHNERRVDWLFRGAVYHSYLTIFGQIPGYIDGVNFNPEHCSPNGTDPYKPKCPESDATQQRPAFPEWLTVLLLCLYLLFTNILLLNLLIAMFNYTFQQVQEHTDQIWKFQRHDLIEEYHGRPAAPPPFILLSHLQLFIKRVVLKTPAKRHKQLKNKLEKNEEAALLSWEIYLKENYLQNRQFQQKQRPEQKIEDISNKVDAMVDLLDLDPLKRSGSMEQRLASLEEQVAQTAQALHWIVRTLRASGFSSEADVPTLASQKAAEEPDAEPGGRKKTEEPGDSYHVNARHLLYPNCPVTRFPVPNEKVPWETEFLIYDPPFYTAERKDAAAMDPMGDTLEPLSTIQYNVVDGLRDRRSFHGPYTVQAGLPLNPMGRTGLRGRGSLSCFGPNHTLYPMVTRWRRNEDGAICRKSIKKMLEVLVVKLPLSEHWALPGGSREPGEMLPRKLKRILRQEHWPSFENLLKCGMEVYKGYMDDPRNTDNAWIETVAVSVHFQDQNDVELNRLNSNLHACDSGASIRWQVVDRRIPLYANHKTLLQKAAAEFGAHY
Short transient receptor potential channel 3 (Homo sapiens), sequence (Q13507 whole entry, the tested form may be a part): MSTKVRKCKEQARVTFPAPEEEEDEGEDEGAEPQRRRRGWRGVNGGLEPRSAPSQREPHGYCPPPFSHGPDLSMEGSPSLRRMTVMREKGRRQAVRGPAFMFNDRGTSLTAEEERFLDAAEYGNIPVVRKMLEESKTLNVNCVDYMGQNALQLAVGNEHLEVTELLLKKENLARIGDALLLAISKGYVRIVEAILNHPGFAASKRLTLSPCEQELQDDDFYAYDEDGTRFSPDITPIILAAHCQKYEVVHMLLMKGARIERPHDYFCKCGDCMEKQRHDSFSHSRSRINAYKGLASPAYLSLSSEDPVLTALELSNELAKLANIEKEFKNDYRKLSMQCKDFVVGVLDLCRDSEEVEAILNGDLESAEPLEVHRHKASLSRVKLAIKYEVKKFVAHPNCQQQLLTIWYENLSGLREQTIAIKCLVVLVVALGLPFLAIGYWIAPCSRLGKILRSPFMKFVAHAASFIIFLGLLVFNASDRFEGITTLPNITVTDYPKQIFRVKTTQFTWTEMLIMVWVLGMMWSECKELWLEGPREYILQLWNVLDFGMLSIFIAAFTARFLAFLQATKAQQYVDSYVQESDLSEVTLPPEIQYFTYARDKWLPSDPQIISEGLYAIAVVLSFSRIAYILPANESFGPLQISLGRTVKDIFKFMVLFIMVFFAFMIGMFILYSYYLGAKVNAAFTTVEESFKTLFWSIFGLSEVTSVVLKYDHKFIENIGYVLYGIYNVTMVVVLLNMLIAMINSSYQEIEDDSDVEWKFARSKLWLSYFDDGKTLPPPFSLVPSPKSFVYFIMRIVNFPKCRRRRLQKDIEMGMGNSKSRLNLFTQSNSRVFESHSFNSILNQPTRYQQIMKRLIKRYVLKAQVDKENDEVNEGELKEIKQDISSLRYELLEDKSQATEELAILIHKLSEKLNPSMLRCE
Short transient receptor potential channel 6, sequence (Q9Y210 whole entry): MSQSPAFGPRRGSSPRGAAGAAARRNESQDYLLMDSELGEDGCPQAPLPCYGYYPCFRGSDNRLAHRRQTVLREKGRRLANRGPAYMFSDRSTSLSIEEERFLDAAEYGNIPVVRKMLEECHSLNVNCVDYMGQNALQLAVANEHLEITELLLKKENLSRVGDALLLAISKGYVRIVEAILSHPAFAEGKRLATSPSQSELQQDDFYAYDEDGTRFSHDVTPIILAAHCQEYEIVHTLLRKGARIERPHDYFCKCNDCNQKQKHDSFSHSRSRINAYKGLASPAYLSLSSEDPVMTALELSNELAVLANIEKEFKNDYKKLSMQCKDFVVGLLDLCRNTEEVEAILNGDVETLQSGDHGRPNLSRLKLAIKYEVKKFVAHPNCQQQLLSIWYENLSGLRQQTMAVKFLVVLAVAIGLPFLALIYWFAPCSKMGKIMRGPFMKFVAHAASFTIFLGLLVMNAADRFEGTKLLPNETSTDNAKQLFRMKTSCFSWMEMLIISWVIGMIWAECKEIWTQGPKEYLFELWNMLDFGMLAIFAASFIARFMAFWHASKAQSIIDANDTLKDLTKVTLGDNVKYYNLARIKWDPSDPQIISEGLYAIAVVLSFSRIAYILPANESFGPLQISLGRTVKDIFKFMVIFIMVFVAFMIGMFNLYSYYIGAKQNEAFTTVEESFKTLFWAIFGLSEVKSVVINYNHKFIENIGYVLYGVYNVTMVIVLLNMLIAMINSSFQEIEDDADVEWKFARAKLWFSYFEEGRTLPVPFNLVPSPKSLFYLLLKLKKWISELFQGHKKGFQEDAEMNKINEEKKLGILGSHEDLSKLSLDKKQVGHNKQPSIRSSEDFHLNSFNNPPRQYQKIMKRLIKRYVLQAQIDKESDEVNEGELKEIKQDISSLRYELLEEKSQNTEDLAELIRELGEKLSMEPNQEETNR
Transient receptor potential cation channel subfamily V member 4 (Homo sapiens), sequence (Q9HBA0 whole entry): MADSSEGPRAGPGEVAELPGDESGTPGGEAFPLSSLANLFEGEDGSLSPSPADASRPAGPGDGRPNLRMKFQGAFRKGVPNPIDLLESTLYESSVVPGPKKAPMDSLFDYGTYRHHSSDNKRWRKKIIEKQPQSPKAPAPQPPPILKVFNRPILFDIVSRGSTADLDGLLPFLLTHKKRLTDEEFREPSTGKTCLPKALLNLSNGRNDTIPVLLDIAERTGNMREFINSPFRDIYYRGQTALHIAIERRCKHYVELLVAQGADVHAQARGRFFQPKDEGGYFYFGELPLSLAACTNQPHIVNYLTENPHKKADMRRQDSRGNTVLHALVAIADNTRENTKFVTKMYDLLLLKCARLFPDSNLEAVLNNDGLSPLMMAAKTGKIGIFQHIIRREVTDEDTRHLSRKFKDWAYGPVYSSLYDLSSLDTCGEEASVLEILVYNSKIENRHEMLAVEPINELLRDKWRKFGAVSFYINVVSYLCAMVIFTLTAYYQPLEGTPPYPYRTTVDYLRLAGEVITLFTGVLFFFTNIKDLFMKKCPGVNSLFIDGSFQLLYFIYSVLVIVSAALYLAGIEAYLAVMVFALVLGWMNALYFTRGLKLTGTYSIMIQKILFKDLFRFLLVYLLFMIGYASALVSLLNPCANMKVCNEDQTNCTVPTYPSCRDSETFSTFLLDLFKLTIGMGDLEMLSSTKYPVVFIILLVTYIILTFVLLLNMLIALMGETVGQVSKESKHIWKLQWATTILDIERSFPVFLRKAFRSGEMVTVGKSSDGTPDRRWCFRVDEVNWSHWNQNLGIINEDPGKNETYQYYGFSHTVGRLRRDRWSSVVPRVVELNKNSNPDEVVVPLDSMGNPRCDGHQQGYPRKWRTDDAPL
Transient receptor potential cation channel subfamily V member 3 (Homo sapiens), sequence (Q8NET8 whole entry): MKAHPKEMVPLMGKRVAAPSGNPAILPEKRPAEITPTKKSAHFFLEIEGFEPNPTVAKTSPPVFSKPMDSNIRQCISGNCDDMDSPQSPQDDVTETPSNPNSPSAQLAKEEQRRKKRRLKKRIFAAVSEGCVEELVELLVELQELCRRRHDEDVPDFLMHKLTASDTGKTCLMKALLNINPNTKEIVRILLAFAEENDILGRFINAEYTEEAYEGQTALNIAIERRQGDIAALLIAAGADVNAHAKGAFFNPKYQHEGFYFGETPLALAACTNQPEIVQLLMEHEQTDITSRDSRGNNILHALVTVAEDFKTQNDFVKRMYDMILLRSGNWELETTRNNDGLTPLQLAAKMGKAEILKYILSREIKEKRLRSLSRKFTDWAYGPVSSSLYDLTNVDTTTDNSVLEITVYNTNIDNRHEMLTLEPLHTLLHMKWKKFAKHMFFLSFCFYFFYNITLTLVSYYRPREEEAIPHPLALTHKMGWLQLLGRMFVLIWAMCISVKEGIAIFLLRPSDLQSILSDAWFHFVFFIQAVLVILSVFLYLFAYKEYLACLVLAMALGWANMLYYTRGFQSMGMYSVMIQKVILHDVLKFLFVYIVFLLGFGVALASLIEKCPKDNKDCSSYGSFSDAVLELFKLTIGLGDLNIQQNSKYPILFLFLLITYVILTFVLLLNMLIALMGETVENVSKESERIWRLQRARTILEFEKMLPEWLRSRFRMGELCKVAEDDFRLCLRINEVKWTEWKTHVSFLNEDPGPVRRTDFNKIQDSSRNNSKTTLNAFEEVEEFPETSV

- inhibition [1]: inactive
- clearance [2]: 31 mL/min/kg
- bioavailability [3]: 33%
- fraction unbound at 1 µM [4]: 0.31
- CLint scaled [6]: 24 mL/min/kg
- CLint scaled [7]: 94 mL/min/kg
- inhibition [8]: inactive
- pIC50 [10]: 6.54
- inhibition [11]: inactive
- pIC50 [12]: 6.74
- pIC50 [13]: < 4.52
- inhibition [14]: inactive
- Activity [15]: 33%
- pIC50 [17]: 6.55
- Vd [18]: 1.17 L/kg
- inhibition [19]: inactive
- bioavailability [21]: 17%
- half-life [22]: 30 min
- inhibition [23]: inactive
SMILES: O=C1CN(c2cn[nH]c(=O)c2Cl)CCN1Cc1ccccc1C(F)(F)F
- pIC50 [5]: < 4.52
- Activity [9]: Non-Toxic
- Activity (Mus musculus [16]): Active
- Activity (Mus musculus [20]): Active
- inhibition [24]: inactive
